Tests used:
[1] = molecular target: Telomerase reverse transcriptase (Homo sapiens, UniProt O14746); assay: Inhibitory activity of telomerase was measured using the TRAP assay.
Summary of the method: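 Cell-free modified TRAP with extracts from exponentially growing A2780 ovarian carcinoma cells. 0.04 μg protein was incubated with TS primer, dNTPs (50 μM each) and [α-32P]dCTP in TRAP buffer (pH 8.3, 68 mM KCl) ± agent, up to 50 μM final, for 20 min at 25 °C. Then 80 °C for 5 min, CX primer plus Taq, 31 PCR cycles. Products read by gel phosphorimaging/autoradiography or filter scintillation counting. IC50 taken as 50% inhibition relative to controls.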

SK-OV-3 = assay: In vitro cytotoxicity against SKOV-3 ovarian cells using the sulforhodamine B(SRB) assay.; format: functional, cell-based; conditions: Homo sapiens
Summary of the method: (§1)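 SRB growth assay. 3000–6000 cells were seeded and attached overnight. Agents were dissolved at 500 μM in water and added in quadruplicate at final 0.05, 0.25, 1, 5 and 25 μM. After 96 h, cells were fixed with cold 10% TCA and stained with 0.4% SRB. A540 was expressed as percent of untreated control and the 50% growth-inhibitory concentration was derived.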

A2780 = assay: In vitro cytotoxicity against A2780 ovarian cells using the sulforhodamine B(SRB) assay.; format: functional, cell-based; conditions: Homo sapiens; summary of the method: as §1
CH1 = assay: In vitro cytotoxicity against CH1 ovarian cells using the sulforhodamine B(SRB) assay.; format: functional, cell-based; conditions: Homo sapiens; summary of the method: as §1

Chain of Telomerase reverse transcriptase (O14746 whole entry): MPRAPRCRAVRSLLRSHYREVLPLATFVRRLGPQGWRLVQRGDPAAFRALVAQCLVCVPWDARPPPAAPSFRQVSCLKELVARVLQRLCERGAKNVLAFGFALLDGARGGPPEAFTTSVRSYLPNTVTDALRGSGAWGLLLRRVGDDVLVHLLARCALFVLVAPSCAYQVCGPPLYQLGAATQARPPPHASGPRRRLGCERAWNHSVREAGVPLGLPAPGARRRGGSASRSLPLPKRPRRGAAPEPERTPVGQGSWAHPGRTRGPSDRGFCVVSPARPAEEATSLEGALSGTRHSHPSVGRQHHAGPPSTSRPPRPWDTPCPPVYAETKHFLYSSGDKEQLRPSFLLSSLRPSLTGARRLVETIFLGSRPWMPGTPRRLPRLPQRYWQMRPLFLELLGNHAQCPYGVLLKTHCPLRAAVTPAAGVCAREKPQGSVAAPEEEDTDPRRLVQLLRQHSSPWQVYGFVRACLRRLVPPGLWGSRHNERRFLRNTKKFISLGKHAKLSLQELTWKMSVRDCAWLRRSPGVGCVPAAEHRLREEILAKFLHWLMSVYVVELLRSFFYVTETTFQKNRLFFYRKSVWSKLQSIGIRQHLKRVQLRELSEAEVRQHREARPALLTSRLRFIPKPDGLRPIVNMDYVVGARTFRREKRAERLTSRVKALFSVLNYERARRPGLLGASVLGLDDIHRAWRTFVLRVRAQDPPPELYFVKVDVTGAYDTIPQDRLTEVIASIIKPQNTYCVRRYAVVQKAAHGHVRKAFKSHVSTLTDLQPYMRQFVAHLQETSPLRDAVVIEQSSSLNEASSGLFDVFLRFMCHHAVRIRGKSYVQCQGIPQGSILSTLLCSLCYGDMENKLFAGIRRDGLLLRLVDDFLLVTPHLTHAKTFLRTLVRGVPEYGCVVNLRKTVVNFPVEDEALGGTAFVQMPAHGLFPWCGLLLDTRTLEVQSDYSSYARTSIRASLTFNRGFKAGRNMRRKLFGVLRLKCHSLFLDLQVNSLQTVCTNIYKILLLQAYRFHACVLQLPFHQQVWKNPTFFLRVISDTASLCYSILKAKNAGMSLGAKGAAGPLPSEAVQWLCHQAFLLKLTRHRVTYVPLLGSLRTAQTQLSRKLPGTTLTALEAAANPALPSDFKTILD

Structure (SMILES)	IC50 [1] [µM]	IC50 (SK-OV-3) [µM]	IC50 (A2780) [µM]	IC50 (CH1) [µM]
C[N+](C)(C)CCC(=O)Nc1ccc(NC(=O)CC[N+](C)(C)C)c2c1C(=O)c1ccccc1C2=O	7	–	–	–
CCN(CC)CCC(=O)Nc1ccc(NC(=O)CCN(CC)CC)c2c1C(=O)c1ccccc1C2=O	–	1.4	0.2	0.26
C[N+]1(CCC(=O)Nc2cccc3c2C(=O)c2cccc(NC(=O)CC[N+]4(C)CCOCC4)c2C3=O)CCOCC1	13.2	2.9	1.9	1.8
C[N+]1(CCC(=O)Nc2ccc(NC(=O)CC[N+]3(C)CCCC3)c3c2C(=O)c2ccccc2C3=O)CCCC1	5	37	1.5	4.5
O=C(CCN1CCCC1)Nc1cccc2c1C(=O)c1cccc(NC(=O)CCN3CCCC3)c1C2=O	–	0.53	0.32	0.36
C[N+]1(CCC(=O)Nc2ccc3c(c2)C(=O)c2ccc(NC(=O)CC[N+]4(C)CCCC4)cc2C3=O)CCCC1	–	2	0.56	1.35
O=C(CCN1CCOCC1)Nc1cccc2c1C(=O)c1c(NC(=O)CCN3CCOCC3)cccc1C2=O	> 50	> 25	> 25	21.5
C[N+]1(CCC(=O)Nc2cccc3c2C(=O)c2c(NC(=O)CC[N+]4(C)CCCC4)cccc2C3=O)CCCC1	8.2	5	0.6	1.68
CC[N+](C)(CC)CCC(=O)Nc1ccc(NC(=O)CC[N+](C)(CC)CC)c2c1C(=O)c1ccccc1C2=O	3.1	> 25	4.25	6.3
C[N+]1(CCC(=O)Nc2cccc3c2C(=O)c2cccc(NC(=O)CC[N+]4(C)CCCCC4)c2C3=O)CCCCC1	8.6	8.3	2	2.1
O=C(CCN1CCCCC1)Nc1cccc2c1C(=O)c1c(NC(=O)CCN3CCCCC3)cccc1C2=O	3.7	2.35	0.54	1.95
O=C(CCN1CCOCC1)Nc1cccc2c1C(=O)c1cccc(NC(=O)CCN3CCOCC3)c1C2=O	> 50	> 25	> 25	> 25
C[N+]1(CCC(=O)Nc2cccc3c2C(=O)c2c(NC(=O)CC[N+]4(C)CCOCC4)cccc2C3=O)CCOCC1	10	2.6	0.51	0.58
CCN(CC)CCC(=O)Nc1cccc2c1C(=O)c1cccc(NC(=O)CCN(CC)CC)c1C2=O	2.7	0.62	0.32	0.32
C[N+](C)(C)CCC(=O)Nc1ccc2c(c1)C(=O)c1cc(NC(=O)CC[N+](C)(C)C)ccc1C2=O	14.5	4	0.44	1.3
O=C(CCN1CCCC1)Nc1ccc2c(c1)C(=O)c1cc(NC(=O)CCN3CCCC3)ccc1C2=O	2	2.3	1.2	1.8
O=C(CCN1CCCCC1)Nc1cccc2c1C(=O)c1cccc(NC(=O)CCN3CCCCC3)c1C2=O	2.3	0.82	0.435	0.42
CN(C)CCC(=O)Nc1cccc2c1C(=O)c1c(NC(=O)CCN(C)C)cccc1C2=O	6.4	1.65	0.33	1.35
C[N+]1(CCC(=O)Nc2ccc3c(c2)C(=O)c2cc(NC(=O)CC[N+]4(C)CCOCC4)ccc2C3=O)CCOCC1	16.5	2.95	0.52	1.1
CC[N+](C)(CC)CCC(=O)Nc1cccc2c1C(=O)c1c(NC(=O)CC[N+](C)(CC)CC)cccc1C2=O	7.5	4.6	0.55	1.65
C[N+](C)(C)CCC(=O)Nc1cccc2c1C(=O)c1cccc(NC(=O)CC[N+](C)(C)C)c1C2=O	13.2	5.8	1.7	1.75

Structure (SMILES)	IC50 [1] [µM]	IC50 (SK-OV-3) [µM]	IC50 (A2780) [µM]	IC50 (CH1) [µM]
CCN(CC)CCC(=O)Nc1cccc2c1C(=O)c1c(NC(=O)CCN(CC)CC)cccc1C2=O	4.2	5.2	0.64	5.3
CC[N+](C)(CC)CCC(=O)Nc1ccc2c(c1)C(=O)c1ccc(NC(=O)CC[N+](C)(CC)CC)cc1C2=O	–	6.4	2.1	1.9
C[N+]1(CCC(=O)Nc2ccc3c(c2)C(=O)c2cc(NC(=O)CC[N+]4(C)CCCC4)ccc2C3=O)CCCC1	16	4.7	0.48	1.6
C[N+]1(CCC(=O)Nc2ccc3c(c2)C(=O)c2cc(NC(=O)CC[N+]4(C)CCCCC4)ccc2C3=O)CCCCC1	7.8	2.2	0.18	1.05
O=C(CCN1CCOCC1)Nc1ccc2c(c1)C(=O)c1ccc(NC(=O)CCN3CCOCC3)cc1C2=O	–	> 25	> 25	14
C[N+]1(CCC(=O)Nc2cccc3c2C(=O)c2c(NC(=O)CC[N+]4(C)CCCCC4)cccc2C3=O)CCCCC1	7.8	4.6	0.52	1.12
O=C(CCN1CCCC1)Nc1ccc2c(c1)C(=O)c1ccc(NC(=O)CCN3CCCC3)cc1C2=O	1.8	38	39	49
C[N+]1(CCC(=O)Nc2cccc3c2C(=O)c2cccc(NC(=O)CC[N+]4(C)CCCC4)c2C3=O)CCCC1	8.8	10	2.2	2.25
CC[N+](C)(CC)CCC(=O)Nc1cccc2c1C(=O)c1cccc(NC(=O)CC[N+](C)(CC)CC)c1C2=O	16.8	10	1.9	2.05
O=C(CCN1CCCC1)Nc1ccc(NC(=O)CCN2CCCC2)c2c1C(=O)c1ccccc1C2=O	–	0.39	0.0025	0.019
CCN(CC)CCC(=O)Nc1ccc2c(c1)C(=O)c1ccc(NC(=O)CCN(CC)CC)cc1C2=O	3.5	3.15	2.35	3.15
CN(C)CCC(=O)Nc1cccc2c1C(=O)c1cccc(NC(=O)CCN(C)C)c1C2=O	1.3	0.62	0.35	0.37
C[N+](C)(C)CCC(=O)Nc1cccc2c1C(=O)c1c(NC(=O)CC[N+](C)(C)C)cccc1C2=O	4.4	2.2	0.53	1.4
CC[N+](C)(CC)CCC(=O)Nc1ccc2c(c1)C(=O)c1cc(NC(=O)CC[N+](C)(CC)CC)ccc1C2=O	> 20	2	0.33	1.13
O=C(CCN1CCCC1)Nc1cccc2c1C(=O)c1c(NC(=O)CCN3CCCC3)cccc1C2=O	–	1.2	0.295	1.28
CN(C)CCC(=O)Nc1ccc2c(c1)C(=O)c1ccc(NC(=O)CCN(C)C)cc1C2=O	4.1	–	–	–
O=C(CCN1CCCCC1)Nc1ccc2c(c1)C(=O)c1cc(NC(=O)CCN3CCCCC3)ccc1C2=O	3.1	3.7	0.48	3.15
CN(C)CCC(=O)Nc1ccc2c(c1)C(=O)c1cc(NC(=O)CCN(C)C)ccc1C2=O	4.7	4.15	2.1	4.4
CCN(CC)CCC(=O)Nc1ccc2c(c1)C(=O)c1cc(NC(=O)CCN(CC)CC)ccc1C2=O	4.3	7.2	2.1	4.6
O=C(CCN1CCOCC1)Nc1ccc2c(c1)C(=O)c1cc(NC(=O)CCN3CCOCC3)ccc1C2=O	> 50	> 100	5.3	7.5
